The test is described as follows: Euglycemic clamp study: pharmacodynamics by glucose infusion rate. The following applies: for GIR tmax50 (time to reach 50% of maximum GIR) / GIR tmax (time to reach maximum GIR): euglycemic clamp, 12 patients, mean ± SD. It counts as in vivo, human (type 1 diabetic patients). A digest of the protocol: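 Crossover design with a 5–21 d washout, in fasting C-peptide-negative patients. During a 3–7 h run-in, IV human insulin/glucose held plasma glucose at 5.5 ± 1.1 mmol/L, with insulin tapered off over the last hour. At time 0, a fast-acting insulin analogue was injected into abdominal s.c. fat. Variable 10% glucose then ran for 8 h. Arterialized venous glucose (arm warmed at 55°C) was measured every 5–10 min in duplicate, and GIR AUC was calculated.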

Setting [1] is: 9 × 2 IU dispersed s.c. boluses.

As to insulin aspart, the “GIR tmax50 (time to reach 50% of maximum GIR)” value is, setting by setting: (1 × 18 IU single s.c. bolus) 49 ± 16 min; under setting [1], 38 ± 9 min. In addition, the “GIR tmax (time to reach maximum GIR)” value is, setting by setting: (1 × 18 IU single s.c. bolus) 127 ± 93 min; under setting [1], 68 ± 33 min. Besides, where the note is “9 × 2 IU vs. 1 × 18 IU”, the “shortening of time to reach maximum GIR” value is reported as about 50%.

These data come from article PMC3609526 (Diabetes Care, 2013).
